Source: PubChem BioAssay (several laboratories)
In the library only some 2.6% were active in any assay of this set; here they are far more common.
MT stabilizer: microtubule stabilizers in HeLa cells, primary screen, imaging, high-content imaging; % tubulin-high responders, % at 10 µM; actives 0.83% (n = 200,000); HeLa tubulin immunostaining HCS, 24 h; share of cells brighter than vehicle mean+2SD;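 active means plate Z-score above 3 for both tubulin-high and condensed-nucleus cell shares, with cell loss under 80%, at 10 µM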;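 further: anti alpha tubulin signal scored within the nucleus-defined area of each cell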
NPY Y1 blocker: NPY-Y1 receptor antagonists, primary screen, cell-based | inhibition, % at 3.6 µM | HEK293-CNG Y1 cells, membrane potential fluorescence; NPY at EC95, then isoproterenol | Neuropeptide Y receptor type 1 (Homo sapiens), P25929 | actives 1% (n = 200,000) | AID 1040, 2008;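 active means inhibition above the campaign mean inhibition of all tested compounds plus 3 SD, cut at about 20% in these data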;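 further: 0% = DMSO wells given NPY plus isoproterenol and 100% = isoproterenol alone without NPY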
Target sequence (P25929 whole entry, looked up): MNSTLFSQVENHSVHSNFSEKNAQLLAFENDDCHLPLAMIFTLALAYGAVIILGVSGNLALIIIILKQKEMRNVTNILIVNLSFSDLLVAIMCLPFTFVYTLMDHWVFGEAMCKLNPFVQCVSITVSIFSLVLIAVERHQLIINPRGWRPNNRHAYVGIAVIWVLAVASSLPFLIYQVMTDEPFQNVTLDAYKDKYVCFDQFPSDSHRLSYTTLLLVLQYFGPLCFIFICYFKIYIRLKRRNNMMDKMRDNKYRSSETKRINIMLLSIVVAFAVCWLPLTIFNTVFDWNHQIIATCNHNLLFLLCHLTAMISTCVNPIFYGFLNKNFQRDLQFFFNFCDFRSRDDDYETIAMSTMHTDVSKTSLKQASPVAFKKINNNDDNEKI
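System: HEK293 cells with Y1 receptor plus CNG channel / Probe or stimulus: NPY 25 nM then isoproterenol 1 µM plus Ro 20-1724 25 µM / Compound: one concentration, 3.6 µM, in 0.4% DMSO / Schedule: compound incubation 1 h at room temperature, readout 45 min post-stimulation / Measured by: membrane potential fluorescence / Read-out: % inhibition of NPY effect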
NPY2 pot ag: NPY-Y2 potentiators or agonists, primary screen, cell-based; Neuropeptide Y receptor type 2 (Homo sapiens), P49146; cells expressing NPY-Y2, potentiator/agonist read-out; activation, % at 3.6 µM; actives 0.45% (n = 220,000); in the data active means activation above about 27%;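 further: cells stimulated with NPY near EC25 plus isoproterenol at EC100; 0% = vehicle plus submaximal agonist and 100% = vehicle plus saturating agonist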
Target sequence (P49146 whole entry, looked up): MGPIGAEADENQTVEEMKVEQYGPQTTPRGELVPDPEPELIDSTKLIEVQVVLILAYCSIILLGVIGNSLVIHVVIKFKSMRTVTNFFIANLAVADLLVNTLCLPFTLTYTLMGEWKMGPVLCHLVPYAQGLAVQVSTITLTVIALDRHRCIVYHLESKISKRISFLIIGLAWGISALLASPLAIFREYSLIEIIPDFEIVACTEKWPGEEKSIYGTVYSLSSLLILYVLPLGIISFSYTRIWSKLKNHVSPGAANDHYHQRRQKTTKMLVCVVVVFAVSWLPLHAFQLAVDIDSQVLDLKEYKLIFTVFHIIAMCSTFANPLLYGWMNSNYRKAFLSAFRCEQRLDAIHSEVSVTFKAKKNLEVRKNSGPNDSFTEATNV
bCat nuc transl: modulators of beta-catenin nuclear translocation, primary screen, imaging, HeLa cells, immunofluorescence, high-content | nuclear translocation activity, % at 5 µM | actives 0.3% (n = 190,000) | AID 1665, 2009;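 active means nuclear translocation activity above 50% at 5 µM, with a well cell count of 50 or more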;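 further: per-cell ratio of nuclear to cytoplasmic median beta-catenin stain intensity; plate controls were DMSO negative control for no effect and GSK-3 inhibitor IX positive control for full effect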
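assay system = human HeLa cells, endogenous beta-catenin | times = compound treatment 24 h, 37°C, 5% CO2 | detection = Anti-beta-catenin immunofluorescence on PFA-fixed, Triton-permeabilized cells, DAPI nuclei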
NPY1 pot ag: NPY-Y1 receptor potentiators or agonists, primary screen, cell-based; activation, % at 3.6 µM; actives 0.37% (n = 220,000); AID 1304, 2008; Neuropeptide Y receptor type 1 (Homo sapiens), P25929; NPY-Y1 expressing cells, potentiator/agonist activation; in the data active means activation above about 33%, passing the limit was not always enough;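 further: cells stimulated with NPY at EC10 then isoproterenol at EC100; 0% = low agonist plus stimulus and 100% = saturating agonist plus stimulus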
NPY Y2 blocker: NPY-Y2 receptor antagonists, primary screen, cell-based. actives 0.99% (n = 140,000). Neuropeptide Y receptor type 2 (Homo sapiens), P49146. inhibition, % at 2.7 µM. NPY-Y2 expressing cells, antagonist mode;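 further: 0% = vehicle with agonist challenge and 100% = reference antagonist with challenge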
NPY-Y1 ant conf: NPY-Y1 receptor antagonists, retest of hits, confirmation, HEK293-CNG cells, membrane potential fluorescence, triplicate. shares compounds with NPY Y1 blocker. cAMP; NPY challenge against isoproterenol-raised cAMP. inhibition, % at 3.6 µM. actives 21% (n = 1,200). AID 1254, 2008; in the data active means inhibition above about 20%;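 further: 0% = vehicle with agonist plus stimulus and 100% = stimulus alone without agonist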
NPY2 antag ctr: NPY-Y2 receptor antagonists, selectivity check, confirmation, counter-screen for NPY-Y1 antagonist project, HEK293-CNG cells, membrane potential fluorescence, triplicate. shares compounds with NPY Y1 blocker. antagonism; cells given NPY, then isoproterenol. inhibition, % at 3.6 µM. actives 28% (n = 1,200). AID 1255, 2008;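 further: 0% = DMSO with agonist challenge and 100% = reference antagonist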
* = called active by the depositor. Unless noted, no stated cut-off is given here; in the data, active means inhibition above about 17%; inactive means the rest.

Results for O=C(c1cnccn1)N(Cc1ccco1)C1(C(=O)NC2CCCCC2)CCCCC1 ?
MT stabilizer: 2.3; NPY Y1 blocker: 31.4*; NPY2 pot ag: 9.5; NPY1 pot ag: 13.2; NPY Y2 blocker: 14.5; NPY-Y1 ant conf: 27.2*; NPY2 antag ctr: 12.1

How did c1ccc(CN(Cc2cccs2)C(c2cccs2)c2nnnn2C2CCCC2)cc1 (centres undefined) do in these assays?
MT stabilizer: 3.8; NPY Y1 blocker: 20.6*; NPY2 pot ag: -17.6; bCat nuc transl: -2.3; NPY1 pot ag: -14.6; NPY Y2 blocker: 15.7; NPY-Y1 ant conf: 17.4; NPY2 antag ctr: 5.7

How did COc1ccc(NS(=O)(=O)c2cc(C(=O)N3CCN(C(C)=O)CC3)ccc2Cl)cc1 do in these assays?
MT stabilizer: 2.0; NPY Y1 blocker: 0.3; NPY2 pot ag: -4.1; bCat nuc transl: -6.0; NPY1 pot ag: 3.1

What do the screens show for `Cc1cc(C(=O)N/N=C(\CCC(=O)O)c2cccs2)c2ccccc2n1`?
MT stabilizer: 5.9; NPY Y1 blocker: 34.6*; NPY2 pot ag: 14.0; bCat nuc transl: 6.7; NPY1 pot ag: 1.4; NPY-Y1 ant conf: -5.6; NPY2 antag ctr: 3.2

How did c1ccc(-n2cc(CN3CCCC3)c(-c3ccc4c(c3)OCO4)n2)cc1 do in these assays?
MT stabilizer: 1.5; NPY Y1 blocker: -0.4; NPY2 pot ag: -4.6; bCat nuc transl: 0.5; NPY1 pot ag: -11.1

What do the screens show for `COc1ccccc1NC(=O)Cc1noc(CSc2cc(C)c3ccccc3n2)n1`?
MT stabilizer: 2.3; NPY Y1 blocker: 20.1*; NPY2 pot ag: -17.8; bCat nuc transl: 1.4; NPY1 pot ag: -26.6; NPY Y2 blocker: 13.4; NPY-Y1 ant conf: 9.0; NPY2 antag ctr: 7.3

What do the screens show for `COc1ccc(-c2cc(-c3n[nH]c(=S)n3-c3ccccc3Cl)[nH]n2)cc1`?
MT stabilizer: 2.3; NPY Y1 blocker: 42.4*; NPY2 pot ag: -18.8; bCat nuc transl: -2.7; NPY1 pot ag: -31.6; NPY-Y1 ant conf: 47.0*; NPY2 antag ctr: 72.9*

Results for Cc1ccc(-n2c(-c3ccccc3)c[n+]3c2CCc2ccccc2-3)c(C)c1 ?
MT stabilizer: 3.3; NPY Y1 blocker: 58.3*; NPY2 pot ag: 8.6; bCat nuc transl: -0.3; NPY1 pot ag: -24.3; NPY-Y1 ant conf: 32.1*; NPY2 antag ctr: 15.3

What do the screens show for `Cc1ccc(N/N=C(\C#N)C(=O)c2ccsc2)cc1`?
NPY2 pot ag: -1.0; bCat nuc transl: -4.0; NPY1 pot ag: 8.0

What do the screens show for `CC(N)(C(=O)O)c1cccc(OCc2cccc(Cl)c2)c1` (centres undefined)?
NPY2 pot ag: 11.2; bCat nuc transl: 0.9; NPY1 pot ag: 3.7

How did O=C(Nc1ccc(F)cc1)c1sccc1SCc1cccc(C(F)(F)F)c1 do in these assays?
MT stabilizer: 3.3; NPY Y1 blocker: 25.4*; NPY2 pot ag: -32.3; bCat nuc transl: 1.0; NPY1 pot ag: -15.4; NPY Y2 blocker: 12.6; NPY-Y1 ant conf: 9.0; NPY2 antag ctr: 9.7

How did CC(C)C(=O)N1CCN(c2ccc([N+](=O)[O-])c(NC(C)c3ccccc3)c2)CC1 (centres undefined) do in these assays?
MT stabilizer: 2.4; NPY Y1 blocker: 9.5; NPY2 pot ag: 5.0; bCat nuc transl: 4.2; NPY1 pot ag: -1.3; NPY Y2 blocker: 9.5

How did COc1ccc(-c2cc(-c3n[nH]c(=S)n3-c3cc(OC)ccc3OC)[nH]n2)cc1 do in these assays?
MT stabilizer: 2.5; NPY Y1 blocker: 26.9*; NPY2 pot ag: -36.0; bCat nuc transl: -2.1; NPY1 pot ag: -70.1; NPY Y2 blocker: 5.0; NPY-Y1 ant conf: 23.1*; NPY2 antag ctr: 43.7*

Results for O=C(CCSc1nnc(-c2ccncc2)o1)Nc1ccccc1Cl ?
MT stabilizer: 1.1; NPY Y1 blocker: -1.0; NPY2 pot ag: -1.0; bCat nuc transl: 0.0; NPY1 pot ag: 9.7; NPY Y2 blocker: -0.7

Results for CCN(CC)S(=O)(=O)c1ccc2c(c1)N(CC(=O)Nc1cccnc1Cl)C(=O)CO2 ?
MT stabilizer: 3.6; NPY Y1 blocker: -0.9; NPY2 pot ag: -2.1; bCat nuc transl: -1.9; NPY1 pot ag: -3.4

What do the screens show for `CCOc1ccccc1CN1CCC(CO)(CCOc2ccccc2)CC1`?
MT stabilizer: 1.3; NPY Y1 blocker: 31.4*; NPY2 pot ag: -32.2; bCat nuc transl: -0.9; NPY1 pot ag: -49.4; NPY-Y1 ant conf: 14.3; NPY2 antag ctr: 16.7

What do the screens show for `CC(OC(=O)CC(NC(=O)c1ccccc1Cl)c1ccccc1)C(=O)Nc1cccc(Cl)c1Cl` (centres undefined)?
MT stabilizer: 2.3; NPY Y1 blocker: 30.2*; NPY2 pot ag: -15.8; bCat nuc transl: -0.3; NPY1 pot ag: -46.9; NPY Y2 blocker: 8.9; NPY-Y1 ant conf: 27.2*; NPY2 antag ctr: 17.5*

Results for CC(CCc1ccccc1)NC(=O)/C=C/c1ccccc1 (centres undefined) ?
MT stabilizer: 1.1; NPY Y1 blocker: 15.7; NPY2 pot ag: -8.4; bCat nuc transl: 0.7; NPY1 pot ag: -21.7; NPY Y2 blocker: 12.7

What do the screens show for `CCNc1nc(NCC)nc(SCCOC(=O)Nc2ccc(Cl)cc2Cl)n1`?
MT stabilizer: 7.2; NPY Y1 blocker: 24.0*; NPY2 pot ag: -21.2; bCat nuc transl: -2.9; NPY1 pot ag: -39.6; NPY Y2 blocker: 12.7; NPY-Y1 ant conf: 9.7; NPY2 antag ctr: 11.8

Results for CCN(CC)CCNc1ncnc2c1[nH]c1ccc(OC)cc12 ?
MT stabilizer: 2.4; NPY Y1 blocker: 3.6; NPY2 pot ag: 7.4; NPY1 pot ag: 2.2; NPY Y2 blocker: 5.3

Results for O=C(Nc1nccs1)c1ccc(S(=O)(=O)NCc2cccs2)cc1 ?
MT stabilizer: 1.7; NPY Y1 blocker: -3.2; NPY2 pot ag: 15.8; bCat nuc transl: -2.4; NPY1 pot ag: 4.1; NPY Y2 blocker: -1.7

What do the screens show for `CC1CN(C(=O)C2(C)CC2(Br)Br)CC(C)O1` (centres undefined)?
MT stabilizer: 1.4; NPY Y1 blocker: 4.0; NPY2 pot ag: 2.4; bCat nuc transl: 1.3; NPY1 pot ag: 9.0; NPY Y2 blocker: -0.2
